# CHOP inh: blocks CHOP induction under ER stress; CHO-K1 CHOP-promoter luciferase, tunicamycin-induced, 15-18 h; inhibition, % at 10 µM; actives 3.8% (n = 220,000); AID 2732;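 active = compounds that reduced the stress-induced luciferase reporter signal by more than about 70% of percent inhibition, limit read from the data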;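 also: 0% = tunicamycin plus vehicle and 100% = wells without tunicamycin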
# CHOP UPR activ: activators of apoptotic arm of unfolded protein response (CHOP). CHO-CHOP luciferase reporter, UPR activation, luminescence; percent of tunicamycin response over DMSO baseline. activation, % at 10 µM. actives 0.34% (n = 330,000);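 active = at 10 µM dose, activation of 40% or more, normalized to positive control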;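 also: 100% = tunicamycin at 10 µg/mL and 0% = DMSO alone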
#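 measured by = luciferase luminescence | assay system = CHO-CHOP cells, stable luciferase reporter of PERK-eIF2a-CHOP signalling | amount = 500 reporter cells seeded per well | timing = 6 h compound exposure at 37 °C after overnight seeding | controls = positive tunicamycin 10 µg/mL, negative DMSO alone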
# Fh CTSL1 inh: blocks F. hepatica cathepsin L1 in PFM18AAP counter-screen; AID 1906; inhibition, % at 5.96 µM; recombinant F. hepatica cathepsin L1, Z-Leu-Arg-MCA fluorescence; actives 0.49% (n = 300,000);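 active = inhibition above the mean of all tested compounds plus 3 SD, set per screening campaign, cut at about 17% in these data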;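 also: 0% = plate median of test compound wells and 100% = 1 µM Z-Phe-Ala-diazomethylketone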
# UCH37 DUB inh: blocks the human deubiquitinase UCH37; Q9Y5K5; purified proteasome/UCH37, Ub-AMC cleavage fluorescence; inhibition, % (no concentration beside the values); actives 0.33% (n = 330,000); AID 588478;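 active = mean inhibition over replicate wells above about 20%, limit read from the data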;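 also: 0% = compound-free wells with enzyme and 100% = wells lacking proteasome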
# Target sequence (Q9Y5K5 whole entry, looked up): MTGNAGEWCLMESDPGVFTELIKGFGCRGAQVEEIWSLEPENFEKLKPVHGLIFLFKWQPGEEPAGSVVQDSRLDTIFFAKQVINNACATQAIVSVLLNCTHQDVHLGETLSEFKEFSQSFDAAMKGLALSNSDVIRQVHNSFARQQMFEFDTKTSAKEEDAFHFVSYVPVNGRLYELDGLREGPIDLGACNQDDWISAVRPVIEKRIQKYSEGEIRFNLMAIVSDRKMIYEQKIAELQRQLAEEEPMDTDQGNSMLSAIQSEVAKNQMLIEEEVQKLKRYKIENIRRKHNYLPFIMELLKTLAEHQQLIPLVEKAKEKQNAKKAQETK
#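 Material: human UCH37 enzyme supplied as purified proteasome complex / Amount: 0.15 nM proteasome as dispensed / Buffer or medium: pH 7.4 Tris-HCl (50 mM) with ovalbumin, ATP-MgCl2, DTT / Times: preincubation 30 min, reaction 25 min, room temperature / Technique: AMC fluorescence from Ub-AMC cleavage, excitation 355 nm, emission 460 nm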
# XBP1 UPR activ: activators of adaptive arm of unfolded protein response (XBP1). CHO-XBP1 luciferase reporter, IRE1-XBP1 UPR activation, luminescence; percent of tunicamycin response, DMSO as zero. AID 463104. activation, % at 20 µM. actives 0.33% (n = 330,000);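 active = versus positive control, 20 µM dose yields 30% or more activation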;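 also: 100% = tunicamycin at 10 µg/mL and 0% = DMSO only wells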
#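 Material: CHO-XBP1 cells stably carrying IRE1-XBP1-driven luciferase reporter / Amount: 1000 cells per well / Compound: 20 µM, 1% DMSO / Times: 6 h treatment, 37 °C / Detection: luciferase luminescence / Measure: % activation of reporter signal versus tunicamycin and DMSO controls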
# The depositor's hits bear a star; . = no result shown. Many of the other results were omitted from the sample, so hits are more common in it than they were.
SMILES,CHOP inh,CHOP UPR activ,Fh CTSL1 inh,UCH37 DUB inh,XBP1 UPR activ
CC(=Nc1ccc2c(c1)CCC2)c1c(O)n(C2CCCCC2)c(=O)[nH]c1=O,87.1*,0.8,0.6,0.2,3.5
CN(CN=C(N)N[N+](=O)[O-])S(=O)(=O)c1ccccc1,.,.,.,2.7,.
Cc1cc(C)cc(N2C(=O)/C(=C\c3ccc(N4CCN(C)CC4)o3)C(=O)NC2=S)c1,-7.4,1.8,2.7,23.6*,-2.6
NC(=N[N+](=O)[O-])N1CCN(C(=O)c2ccc(Cl)cc2)CC1,.,.,.,1.9,.
Cc1ccc(S(=O)(=O)N2CC2(C)CCl)cc1 (configuration not stated),8.3,3.6,20.0*,3.9,0.2
Cc1ccc(S(=O)(=O)N2CN3CCN(C3)C2)cc1,-0.8,-0.8,-2.2,0.4,-2.4
CCC(=Nc1ccc2c(c1)CCC2)c1c(O)n(C2CCCCC2)c(=O)[nH]c1=O,76.1*,4.2,-2.2,3.5,-0.5
CNC(=O)ON=C(N)Cc1csc2ccccc12,.,.,.,0.9,.
CCCCC1(CCCC)C(=O)NC(=Nc2cccc(C)c2)NC1=O,79.5*,0.7,-2.0,-1.7,4.3
CCN1CCN(Cc2ccc(OC(F)(F)F)cc2)CC1,-2.1,0.2,1.0,2.5,-0.6
CCN1CCN(Cc2cccnc2)CC1,.,-0.7,19.4*,-0.4,-3.9
Cc1ccc(S(=O)(=O)NCCC(=O)Nc2ccc(Cl)cc2C(=O)c2ccccc2)cc1,93.6*,1.4,0.5,3.7,-3.1
FC(F)(F)c1ccc2c(c1)nnn2C1CCN(Cc2nnnn2Cc2ccccc2)CC1,88.2*,-2.5,2.8,2.5,-0.2
COc1ccc(N2CCN(Cc3nc4ccccc4[nH]3)CC2)cc1,.,0.3,17.3*,6.1,-3.5
Cc1ccc(/C=C2\C(=O)NC(=S)N(c3ccccc3F)C2=O)s1,107.2*,.,-3.3,1.3,.
CCCCCn1c(=O)c(C(=O)NCCc2ccccc2)c(O)c2ccccc21,.,1.9,1.5,0.1,-3.4
CCCCn1c(NS(=O)(=O)c2ccc(C)cc2)c(C(=O)OCC)c2nc3ccccc3nc21,20.2,0.9,-8.1,.,8.4
CC(C)CC(=O)NC(Oc1ccc(Cl)cc1)C(Cl)(Cl)Cl (configuration not stated),72.0*,-0.1,-0.1,2.8,-2.5
CCC(CC(c1ccccc1)c1c(O)c2ccccc2oc1=O)=NNC(N)=S (configuration not stated),.,.,.,-2.1,.
CCOC(=O)C(NC(=O)CCl)(Nc1ccc(C(O)(C(=O)OCC)C(F)(F)F)cc1)C(F)(F)F (configuration not stated),5.0,0.4,34.7*,1.0,1.5
CCOC(=O)c1c(N=CC2C(=O)NC(=S)NC2=O)sc2c1CCC2,.,.,.,3.8,.
CCOc1cc(CNCCc2c[nH]c3ccccc23)cc(Cl)c1OCC,80.0*,-0.7,-3.2,3.8,-0.6
CCCOP(=O)(OCCC)C(NC(=O)c1cc(OC)c(OC)c(OC)c1)c1ccccc1 (configuration not stated),-26.0,-0.9,16.7*,0.2,-5.4
CC12CNCC(C)(CNC1)C2O (configuration not stated),88.0*,-1.5,-1.2,0.6,1.2
CCC(=NC1CC1)c1c(O)n(C2CCCCC2)c(=O)[nH]c1=O,39.8,3.4,6.7,-1.5,1.6
CC(=Nc1ccc2c(c1)CCC2)c1c(O)n(-c2ccccc2)c(=O)[nH]c1=O,32.0,1.8,6.6,2.3,-5.2
Cc1cccc(N2C(=O)NC(=O)/C(=C\c3cnc(-c4ccccc4)nc3)C2=O)c1,-7.6,0.7,-3.5,5.3,0.0
CCCC(=O)NC(Oc1ccc(OC)cc1)C(Cl)(Cl)Cl (configuration not stated),3.8,2.6,1.4,4.7,1.2
CCOP(=O)(OCC)C(NC(=O)c1ccccc1)C(Cl)(Cl)Cl (configuration not stated),-1.3,0.8,-4.5,.,-0.7
C/C1=C\[C@@H](C)C/C=C/[C@H]2[C@@H]3O[C@]3(C)[C@@H](C)[C@H]3[C@H](Cc4c[nH]c5ccccc45)NC(=O)[C@]32C(=O)/C=C/C(=O)[C@@H]1O,105.4*,-9.4,0.5,.,-8.1

# Compound activity (PubChem BioAssay)
